Results as given in ChEMBL document CHEMBL3739392, “Development of highly potent phosphodiesterase 10A (PDE10A) inhibitors: Synthesis and in vitro evaluation of 1,8-dipyridinyl- and 1-pyridinyl-substituted imidazo[1,5-a]quinoxalines” (Eur J Med Chem, 2016).

Key:
[1] = target: 3',5'-cyclic-AMP phosphodiesterase 4A (Homo sapiens, UniProt P27815); assay: Inhibition of human PDE4A using [3H]cAMP as substrate after 30 mins by scintillation proximity assay
[2] = target: cGMP-dependent 3',5'-cyclic phosphodiesterase (Homo sapiens, UniProt O00408); assay: Inhibition of cGMP activated human recombinant PDE2A using [3H]cAMP as substrate after 30 mins by scintillation proximity assay
How it was run: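 PDE2A (NM002599) activated with 1 µM cGMP; substrate 0.5 µM [3H]cAMP; scintillation proximity read-out at varied inhibitor concentrations with fixed enzyme amount; IC50 from two-parameter Hill model.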

[3] = target: 3',5'-cyclic-AMP phosphodiesterase 7B (Homo sapiens, UniProt Q9NP56); assay: Inhibition of human PDE7B using [3H]cAMP as substrate after 30 mins by scintillation proximity assay
[4] = Inhibition of bovine PDE6 using [3H]cAMP as substrate after 30 mins by scintillation proximity assay; parameters: species or system Bos taurus
[5] = target: High affinity cGMP-specific 3',5'-cyclic phosphodiesterase 9A (Homo sapiens, UniProt O76083); assay: Inhibition of human PDE9A using [3H]cAMP as substrate after 30 mins by scintillation proximity assay
[6] = target: cGMP-inhibited 3',5'-cyclic phosphodiesterase 3A (Homo sapiens, UniProt Q14432); assay: Inhibition of human PDE3A using [3H]cAMP as substrate after 30 mins by scintillation proximity assay
[7] = target: High affinity cAMP-specific and IBMX-insensitive 3',5'-cyclic phosphodiesterase 8A (Homo sapiens, UniProt O60658); assay: Inhibition of human PDE8A using [3H]cAMP as substrate after 30 mins by scintillation proximity assay
[8] = target: cAMP and cAMP-inhibited cGMP 3',5'-cyclic phosphodiesterase 10A (Homo sapiens, UniProt Q9Y233); assay: Inhibition of human recombinant PDE10A1 expressed in baculovirus infected insect SF21 cells using [3H]cAMP as substrate after 30 mins by scintillation proximity assay
How it was run: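 Cytosolic PDE10A1 from Sf21 lysate (sonication in Tris-HCl/EDTA/sucrose pH 7.4, 48000 g supernatant, stored -70°C). Assay in 50 mM Tris-HCl/5 mM MgCl2 with 0.1 µM [3H]cAMP, started by substrate, 37°C for 30 min; stopped with Ysi-SPA beads, settled 1 h, scintillation counting. Enzyme amount optimized per preparation; no-enzyme blank for non-specific activity; IC50 by two-parameter Hill model.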

[9] = target: cGMP-specific 3',5'-cyclic phosphodiesterase (Homo sapiens, UniProt O76074); assay: Inhibition of human PDE5A using [3H]cAMP as substrate after 30 mins by scintillation proximity assay
[10] = target: Dual 3',5'-cyclic-AMP and -GMP phosphodiesterase 11A (Homo sapiens, UniProt Q9HCR9); assay: Inhibition of human PDE11A using [3H]cAMP as substrate after 30 mins by scintillation proximity assay
[11] = target: Dual specificity calcium/calmodulin-dependent 3',5'-cyclic nucleotide phosphodiesterase 1B (Homo sapiens, UniProt Q01064); assay: Inhibition of human PDE1B using [3H]cAMP as substrate after 30 mins by scintillation proximity assay
Homo sapiens = species on record: Homo sapiens; assay: Selectivity factor, ratio of IC50 for human recombinant PDE2A to IC50 for human recombinant PDE10A1

Sequence of Dual specificity calcium/calmodulin-dependent 3',5'-cyclic nucleotide phosphodiesterase 1B (Q01064 whole entry): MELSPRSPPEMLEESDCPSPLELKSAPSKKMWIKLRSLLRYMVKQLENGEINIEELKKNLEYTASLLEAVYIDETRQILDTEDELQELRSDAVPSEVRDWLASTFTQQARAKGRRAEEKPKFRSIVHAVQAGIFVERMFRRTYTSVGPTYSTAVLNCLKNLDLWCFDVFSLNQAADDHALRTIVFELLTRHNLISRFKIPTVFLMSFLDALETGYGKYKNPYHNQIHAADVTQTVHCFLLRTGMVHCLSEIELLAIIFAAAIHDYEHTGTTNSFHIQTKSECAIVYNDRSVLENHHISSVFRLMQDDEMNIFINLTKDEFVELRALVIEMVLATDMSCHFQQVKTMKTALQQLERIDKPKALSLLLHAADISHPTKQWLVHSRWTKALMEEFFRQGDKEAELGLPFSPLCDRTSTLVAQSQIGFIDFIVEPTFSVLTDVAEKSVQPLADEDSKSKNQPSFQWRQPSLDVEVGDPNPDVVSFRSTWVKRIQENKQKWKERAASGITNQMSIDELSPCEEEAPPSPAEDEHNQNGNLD
Sequence of Dual 3',5'-cyclic-AMP and -GMP phosphodiesterase 11A (Q9HCR9 whole entry): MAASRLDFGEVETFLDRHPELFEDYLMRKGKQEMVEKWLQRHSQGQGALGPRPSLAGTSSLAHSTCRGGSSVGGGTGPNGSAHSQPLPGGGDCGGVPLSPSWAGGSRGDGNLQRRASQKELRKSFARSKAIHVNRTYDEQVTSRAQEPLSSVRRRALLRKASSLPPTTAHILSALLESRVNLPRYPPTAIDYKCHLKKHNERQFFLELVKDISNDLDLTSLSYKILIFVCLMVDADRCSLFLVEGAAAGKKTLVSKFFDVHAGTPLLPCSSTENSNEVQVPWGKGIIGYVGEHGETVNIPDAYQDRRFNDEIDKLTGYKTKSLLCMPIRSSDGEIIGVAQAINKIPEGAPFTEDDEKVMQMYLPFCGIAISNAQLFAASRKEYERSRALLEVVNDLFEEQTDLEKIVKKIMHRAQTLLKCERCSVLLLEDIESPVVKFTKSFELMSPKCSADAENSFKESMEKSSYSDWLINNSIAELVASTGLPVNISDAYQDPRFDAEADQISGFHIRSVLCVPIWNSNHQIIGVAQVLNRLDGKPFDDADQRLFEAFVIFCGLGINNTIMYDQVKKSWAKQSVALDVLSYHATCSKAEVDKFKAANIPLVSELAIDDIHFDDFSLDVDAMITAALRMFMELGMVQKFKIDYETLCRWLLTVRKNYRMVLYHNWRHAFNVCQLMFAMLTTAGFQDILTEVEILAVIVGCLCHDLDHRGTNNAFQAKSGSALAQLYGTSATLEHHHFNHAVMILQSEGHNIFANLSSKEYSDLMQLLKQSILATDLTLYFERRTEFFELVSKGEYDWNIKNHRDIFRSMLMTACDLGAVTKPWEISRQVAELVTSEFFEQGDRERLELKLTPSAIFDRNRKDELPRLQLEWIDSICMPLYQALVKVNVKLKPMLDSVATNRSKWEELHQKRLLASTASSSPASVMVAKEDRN
Sequence of cGMP-inhibited 3',5'-cyclic phosphodiesterase 3A (Q14432 whole entry): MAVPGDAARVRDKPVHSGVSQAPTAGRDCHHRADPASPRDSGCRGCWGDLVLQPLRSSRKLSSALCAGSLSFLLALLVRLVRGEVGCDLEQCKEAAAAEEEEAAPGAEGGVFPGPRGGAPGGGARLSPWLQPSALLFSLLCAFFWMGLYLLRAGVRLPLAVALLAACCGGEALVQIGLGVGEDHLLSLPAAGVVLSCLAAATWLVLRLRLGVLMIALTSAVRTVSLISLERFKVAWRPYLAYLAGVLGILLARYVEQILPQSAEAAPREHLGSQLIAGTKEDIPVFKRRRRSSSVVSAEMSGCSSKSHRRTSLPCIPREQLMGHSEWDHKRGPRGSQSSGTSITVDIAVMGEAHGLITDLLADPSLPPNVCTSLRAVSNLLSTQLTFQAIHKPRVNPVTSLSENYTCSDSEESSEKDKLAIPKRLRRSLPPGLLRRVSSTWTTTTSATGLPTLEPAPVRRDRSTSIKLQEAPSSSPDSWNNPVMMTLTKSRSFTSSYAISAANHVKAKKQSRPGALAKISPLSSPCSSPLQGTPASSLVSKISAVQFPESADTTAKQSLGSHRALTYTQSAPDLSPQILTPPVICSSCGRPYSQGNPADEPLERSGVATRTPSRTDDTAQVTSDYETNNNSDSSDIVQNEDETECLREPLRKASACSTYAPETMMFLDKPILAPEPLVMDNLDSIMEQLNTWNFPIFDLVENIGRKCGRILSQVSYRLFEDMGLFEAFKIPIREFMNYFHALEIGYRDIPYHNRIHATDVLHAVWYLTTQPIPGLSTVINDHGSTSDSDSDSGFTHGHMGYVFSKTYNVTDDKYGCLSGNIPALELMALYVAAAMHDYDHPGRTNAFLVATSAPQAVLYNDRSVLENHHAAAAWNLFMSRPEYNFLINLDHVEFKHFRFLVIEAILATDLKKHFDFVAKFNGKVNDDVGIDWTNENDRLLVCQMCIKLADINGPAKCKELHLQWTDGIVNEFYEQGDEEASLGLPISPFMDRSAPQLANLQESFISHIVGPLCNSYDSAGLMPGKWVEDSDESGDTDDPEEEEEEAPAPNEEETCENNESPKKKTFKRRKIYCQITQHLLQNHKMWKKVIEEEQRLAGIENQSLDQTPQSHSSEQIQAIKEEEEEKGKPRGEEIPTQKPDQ
Sequence of cGMP-dependent 3',5'-cyclic phosphodiesterase (O00408 whole entry): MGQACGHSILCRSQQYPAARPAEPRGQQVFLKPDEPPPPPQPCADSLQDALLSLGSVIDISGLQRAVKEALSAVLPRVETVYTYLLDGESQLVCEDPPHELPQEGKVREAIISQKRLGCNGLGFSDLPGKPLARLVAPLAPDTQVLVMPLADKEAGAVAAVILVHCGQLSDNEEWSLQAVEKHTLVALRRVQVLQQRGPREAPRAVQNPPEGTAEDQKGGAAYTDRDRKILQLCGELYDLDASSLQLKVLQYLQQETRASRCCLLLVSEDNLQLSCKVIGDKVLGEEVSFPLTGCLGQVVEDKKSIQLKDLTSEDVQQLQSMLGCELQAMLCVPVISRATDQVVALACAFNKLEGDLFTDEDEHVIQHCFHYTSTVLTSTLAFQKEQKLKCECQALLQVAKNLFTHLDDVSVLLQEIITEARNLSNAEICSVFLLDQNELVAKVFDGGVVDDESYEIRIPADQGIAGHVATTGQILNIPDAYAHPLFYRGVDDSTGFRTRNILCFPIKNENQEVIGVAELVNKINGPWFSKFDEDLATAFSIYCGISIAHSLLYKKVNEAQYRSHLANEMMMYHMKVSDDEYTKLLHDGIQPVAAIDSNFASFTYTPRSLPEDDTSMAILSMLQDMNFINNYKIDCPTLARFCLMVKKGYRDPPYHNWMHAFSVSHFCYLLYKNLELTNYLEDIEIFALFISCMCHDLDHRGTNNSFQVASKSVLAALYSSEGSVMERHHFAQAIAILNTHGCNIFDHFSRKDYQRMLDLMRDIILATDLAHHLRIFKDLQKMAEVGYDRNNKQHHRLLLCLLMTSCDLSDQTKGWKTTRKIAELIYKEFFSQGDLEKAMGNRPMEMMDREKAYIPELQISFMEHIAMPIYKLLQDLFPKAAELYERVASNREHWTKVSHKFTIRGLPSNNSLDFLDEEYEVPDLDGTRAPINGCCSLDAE
Sequence of 3',5'-cyclic-AMP phosphodiesterase 4A (P27815 whole entry): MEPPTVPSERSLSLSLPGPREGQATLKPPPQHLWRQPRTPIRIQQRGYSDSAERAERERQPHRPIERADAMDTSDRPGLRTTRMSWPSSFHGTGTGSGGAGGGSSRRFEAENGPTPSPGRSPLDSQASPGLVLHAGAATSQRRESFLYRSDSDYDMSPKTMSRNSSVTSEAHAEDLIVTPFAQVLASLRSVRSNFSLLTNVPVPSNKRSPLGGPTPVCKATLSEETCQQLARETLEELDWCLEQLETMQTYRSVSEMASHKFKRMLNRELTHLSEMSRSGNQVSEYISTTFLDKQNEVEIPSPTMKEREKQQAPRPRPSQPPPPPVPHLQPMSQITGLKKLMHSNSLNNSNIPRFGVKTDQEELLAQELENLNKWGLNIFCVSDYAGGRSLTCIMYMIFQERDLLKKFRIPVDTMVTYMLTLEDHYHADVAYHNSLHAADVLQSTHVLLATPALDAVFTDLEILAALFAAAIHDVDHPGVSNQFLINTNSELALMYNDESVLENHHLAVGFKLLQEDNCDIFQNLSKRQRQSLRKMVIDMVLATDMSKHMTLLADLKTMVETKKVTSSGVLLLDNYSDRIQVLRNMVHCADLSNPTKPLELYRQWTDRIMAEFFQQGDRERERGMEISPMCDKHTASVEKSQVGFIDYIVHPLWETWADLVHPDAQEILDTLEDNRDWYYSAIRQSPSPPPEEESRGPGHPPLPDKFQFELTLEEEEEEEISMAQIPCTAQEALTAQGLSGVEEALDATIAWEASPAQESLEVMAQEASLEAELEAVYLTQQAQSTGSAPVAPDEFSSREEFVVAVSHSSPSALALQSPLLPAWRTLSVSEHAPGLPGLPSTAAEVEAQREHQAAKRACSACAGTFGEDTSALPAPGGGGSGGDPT
Sequence of High affinity cGMP-specific 3',5'-cyclic phosphodiesterase 9A (O76083 whole entry): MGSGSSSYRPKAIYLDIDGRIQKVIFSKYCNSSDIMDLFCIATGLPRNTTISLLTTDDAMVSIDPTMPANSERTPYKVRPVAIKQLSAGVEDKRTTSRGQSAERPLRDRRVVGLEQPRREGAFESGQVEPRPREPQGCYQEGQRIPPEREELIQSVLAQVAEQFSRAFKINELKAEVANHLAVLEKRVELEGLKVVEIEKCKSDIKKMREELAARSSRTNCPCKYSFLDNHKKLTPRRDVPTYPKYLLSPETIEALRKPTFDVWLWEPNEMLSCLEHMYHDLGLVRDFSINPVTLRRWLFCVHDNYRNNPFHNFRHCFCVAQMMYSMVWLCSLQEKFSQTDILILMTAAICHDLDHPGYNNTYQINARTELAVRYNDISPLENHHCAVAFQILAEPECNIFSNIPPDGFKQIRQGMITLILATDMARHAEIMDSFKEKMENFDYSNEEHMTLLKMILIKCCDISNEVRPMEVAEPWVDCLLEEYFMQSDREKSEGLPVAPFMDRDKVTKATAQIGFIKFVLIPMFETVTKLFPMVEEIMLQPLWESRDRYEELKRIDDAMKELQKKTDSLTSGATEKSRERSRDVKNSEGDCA

Row | SMILES | IC50 [1] [nM] | IC50 [2] [nM] | IC50 [3] [nM] | IC50 [4] [nM] | IC50 [5] [nM] | IC50 [6] [nM] | IC50 [7] [nM] | IC50 [8] [nM] | IC50 [9] [nM] | IC50 [10] [nM] | IC50 [11] [nM] | Ratio IC50 (Homo sapiens)
1 | COc1cc(-c2ccc(F)nc2)cc2c1nc(C)c1c(C)ncn12 |  | > 1000 |  |  |  |  |  | 26.3 |  |  |  | > 38
2 | COc1cc(Br)cc2c1nc(C)c1c(C)nc(-c3ccc(F)nc3)n12 | > 1000 | > 1000 | > 1000 | > 1000 | > 1000 | > 1000 | > 1000 | 2.95 | > 1000 | > 1000 | > 1000 | > 339
3 | COc1cc(Br)cc2c1nc(C)c1c(C)nc(-c3cccnc3F)n12 | > 1000 | 23.9 | > 1000 | 432 | > 1000 | > 1000 | > 1000 | 0.12 | 606 | 494 | > 1000 | 199
4 | COc1cc2ncnc(N3CC[C@@H](Oc4cnc5ccccc5n4)C3)c2cc1OC |  |  |  |  |  |  |  | 16 |  |  |  | 
5 | COc1cc(C#N)cc2c1nc(C)c1c(C)nc(-c3ccc(F)nc3)n12 |  | > 1000 |  |  |  |  |  | 20.4 |  |  |  | > 49
6 | COc1cc(-c2cccnc2)cc2c1nc(C)c1c(C)nc(-c3ccc(F)nc3)n12 | > 1000 | 78.6 | > 1000 | 559 | > 1000 | > 1000 | > 1000 | 0.87 | 228 | 395 | > 1000 | 90
7 | COc1cc(-c2cccnc2)cc2c1nc(C)c1c(C)nc(-c3ccnc(F)c3)n12 |  | 46.8 |  |  |  |  |  | 0.46 |  |  |  | 102
8 | COc1cc(-c2ccc(F)nc2)cc2c1nc(C)c1c(C)nc(Br)n12 |  | > 1000 |  |  |  |  |  | 10.3 |  |  |  | > 97
9 | COc1cc(Br)cc2c1nc(C)c1c(C)nc(-c3ccnc(F)c3)n12 |  | > 1000 |  |  |  |  |  | 3.18 |  |  |  | > 312
10 | COc1cc(C#N)cc2c1nc(C)c1c(C)nc(-c3cccnc3F)n12 |  | 98.6 |  |  |  |  |  | 1.69 |  |  |  | 58
11 | COc1cc(-c2ccc(F)nc2)cc2c1nc(C)c1c(C)nc(-c3ccncc3)n12 | 841 | 65.7 | > 1000 | > 1000 | > 1000 | > 1000 | > 1000 | 0.41 | 201 | > 1000 | > 1000 | 160
12 | COc1cc(-c2ccc(F)nc2)cc2c1nc(C)c1c(C)nc(-c3cccnc3)n12 | > 1000 | 29.2 | > 1000 | 631 | > 1000 | > 1000 | > 1000 | 0.33 | 279 | 286 | > 1000 | 88

The remaining molecules from weak to strong by IC50 [8], led by results:

Row | IC50 [1] [nM] | IC50 [2] [nM] | IC50 [3] [nM] | IC50 [4] [nM] | IC50 [5] [nM] | IC50 [6] [nM] | IC50 [7] [nM] | IC50 [8] [nM] | IC50 [9] [nM] | IC50 [10] [nM] | IC50 [11] [nM] | Ratio IC50 (Homo sapiens) | SMILES
13 | > 1000 | 395 | > 1000 | > 1000 | > 1000 | > 1000 | > 1000 | 3.3 | > 1000 | > 1000 | > 1000 | 120 | COc1cc(-c2ccc(F)nc2)cc2c1nc(C)c1c(C)nc(-c3ccc(F)nc3)n12
14 |  | 481 |  |  |  |  |  | 1.57 |  |  |  | 306 | COc1cc(-c2ccnc(F)c2)cc2c1nc(C)c1c(C)nc(-c3ccnc(F)c3)n12
15 | > 1000 | 162 | < 1000 | 585 | > 1000 | > 1000 | > 1000 | 0.99 | 195 | 413 | > 1000 | 164 | COc1cc(-c2ccncc2)cc2c1nc(C)c1c(C)nc(-c3ccc(F)nc3)n12
16 | 1000 | 10.9 | > 1000 | 425 | > 1000 | > 1000 | > 1000 | 0.11 | 232 | 286 | > 1000 | 99 | COc1cc(-c2cccnc2)cc2c1nc(C)c1c(C)nc(-c3cccnc3)n12
17 |  | 2.06 |  |  |  |  |  | 0.048 |  |  |  | 43 | COc1cc(-c2cccnc2F)cc2c1nc(C)c1c(C)nc(-c3cccnc3F)n12
18 | < 1000 | 3.49 | > 1000 | 177 | > 1000 | > 1000 | > 1000 | 0.037 | 91.6 | 457 | > 1000 | 94 | COc1cc(-c2cccnc2)cc2c1nc(C)c1c(C)nc(-c3cccnc3F)n12
